Screens: PubChem BioAssay, several laboratories
core dimer inh: blocks dimerization of HCV core protein. TR-FRET GST/Flag-core106 dimerization, 1536-well. AID 1899. 300,000 tested, 0.33% active. inhibition, % at 5 µM;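 active = inhibition above the mean of all tested compounds plus 3 SD, set per screening campaign, cut at about 45% in these data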
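System – GST-tagged and Flag-tagged HCV core protein residues 1-106 · Repeats – one well for each compound · Technique – TR-FRET 671 and 617 nm emission · Doses – one concentration, 5 µM, in 0.5% DMSO · Times – 4 h, 22.5 °C incubation · Also added – Eu donor and XL665 acceptor anti-tag antibodies · Measure – percent inhibition of core106 dimerization signal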
NadD inh: inhibitors of Staphylococcus aureus NadD; purified NadD enzyme, colorimetric absorbance read-out; 360,000 tested, 0.78% active; inhibition, % at 20 µM; in the data active = inhibition above about 26%
PP1 inh: PP1-alpha (human) inhibition in PP5 counter-screen | P62136 | purified PP1alpha, OMFP fluorescence | inhibition, % at 6.7 µM | 320,000 tested, 0.9% active | AID 2235;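 active = inhibition above the mean inhibition of all tested compounds plus 3 SD, computed separately for each screening campaign, cut at about 15% in these data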
Target sequence (P62136 whole entry, looked up): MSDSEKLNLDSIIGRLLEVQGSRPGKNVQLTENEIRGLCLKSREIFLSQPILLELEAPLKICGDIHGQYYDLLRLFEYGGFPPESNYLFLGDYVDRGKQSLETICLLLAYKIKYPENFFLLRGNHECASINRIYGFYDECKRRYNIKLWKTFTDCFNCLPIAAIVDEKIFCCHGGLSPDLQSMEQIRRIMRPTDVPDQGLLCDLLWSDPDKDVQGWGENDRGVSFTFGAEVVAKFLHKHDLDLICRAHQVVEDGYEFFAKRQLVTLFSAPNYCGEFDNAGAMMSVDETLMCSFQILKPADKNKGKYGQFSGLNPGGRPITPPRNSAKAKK
CTSL1 counter: cathepsin L1 inhibition, PFM18AAP counter-screen | recombinant F. hepatica cathepsin L1, Z-Leu-Arg-MCA fluorescence | inhibition, % at 5.96 µM | 300,000 tested, 0.49% active | AID 1906;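 active = inhibition above the mean of all tested compounds plus 3 SD, set per screening campaign, cut at about 17% in these data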;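 also: 0% = plate median of test compound wells and 100% = 1 µM Z-Phe-Ala-diazomethylketone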
Myeloid diff 2: myeloid differentiation induction; AID 624256; 360,000 tested, 1% active; ER-HoxA9 myeloid progenitors, lysozyme-GFP differentiation, flow cytometry; calls only at 10 µM;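 active = normalized GFP-positive differentiation at or above the plate's own cutoff, the solvent-only control mean plus 3 SD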;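 also: cells exposed to compound for four days before flow analysis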
PP5 inh: inhibitors of human protein phosphatase 5 (PP5); inhibition, % at 6.7 µM; purified PP5c, OMFP substrate fluorescence; AID 1987; P53041; 320,000 tested, 0.18% active;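 active = inhibition above the campaign's mean inhibition across all tested compounds plus 3 SD, cut at about 9.5% in these data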;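 also: 0% = DMSO only and 100% = 100 µM cantharidin control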
PP1 confirm: confirmation of human PP1 phosphatase inhibitors | shares compounds with PP1 inh | purified PP1alpha, OMFP substrate fluorescence | 1,900 tested, 52% active | AID 2358 | inhibition, % at 6.7 µM;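 active = mean PP1 inhibition above a set limit taken from the earlier primary screen, cut at about 15% in these data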
PP5 counter: inhibits human PP5 phosphatase in PP1 counter-screen; shares compounds with PP1 inh; purified PP5c, OMFP fluorescence; inhibition, % at 6.7 µM; 1,900 tested, 4% active;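 active = mean PP5 inhibition over triplicate wells above about 9.5% taken from the earlier PP1 screen, limit read from the data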
NadD conf: confirmation of Staphylococcus aureus NadD inhibitors; AID 624309; shares compounds with NadD inh; purified S. aureus NadD, colorimetric enzyme assay; inhibition, % at 20 µM; 2,000 tested, 13% active; in the data active = inhibition mostly above about 42%, no sharp cut-off; inactive = mostly below about 42%
Starred values were filed as active, the others as inactive; i = inactive; ? = inconclusive; . = no result given; + = active, no number. Compounds with a hit are over-represented: about 3.1% of the library has one in this group of screens.

SMILES | core dimer inh | NadD inh | PP1 inh | CTSL1 counter | Myeloid diff 2 | PP5 inh | PP1 confirm | PP5 counter | NadD conf
C#CCOCCOCCOCCNc1nc(N2CCN(C(=O)CCCCCCCCCCNC(=O)[C@@H](CCSC)n3cc(CCO)nn3)CC2)nc(N2CCN(C(=O)CCCCCCCCCCNC(=O)[C@H](CCC(=O)O)n3cc(CCCCCN)nn3)CC2)n1 | -9 | 41* | 18* | -2 | i | 3 | 37* | 4 | 48*
Cc1[nH]c2ccccc2c1/C=N/NC(=O)c1cccc([N+](=O)[O-])c1 | -8 | 2 | 4 | 2 | i | 1 | . | . | .
O=C(O)c1ccc(CSc2nc3ccccc3[nH]2)cc1 | -4 | 1 | -4 | -3 | i | 0 | . | . | .
O=C(Nc1ccc2c(c1)CCCN2C(=O)c1ccccc1)c1ccccc1 | 2 | -5 | -2 | 2 | i | -1 | . | . | .
Cc1ccccc1NC(=O)c1cccc(S(=O)(=O)N2CCCCC2)c1 | 10 | -5 | -5 | -5 | i | 3 | . | . | .
C=CCOC(=O)C1=C[C@H](c2csc3ccccc23)C[C@H](OCCCCO)O1 | 8 | 5 | 7 | 0 | i | 0 | . | . | .
Cc1ccc(S(=O)(=O)/N=C2\C=C(NS(=O)(=O)c3ccccc3)C(=O)c3ccccc32)cc1 | . | 13 | . | . | i | . | . | . | .
COc1ccc(Cn2c(SCc3ccccc3C)nc3cc(OC)c(OC)cc3c2=N)cc1 | -9 | 30* | 30* | 6 | i | 3 | 3 | -1 | 15
C[C@]12c3[nH]c4ccccc4c3CCN1C(=O)C(CC(=O)NCCC1=CCCCC1)C[C@@H]2C(=O)N1CCCCC1 (stereo not given in full) | . | 9 | . | . | i | . | . | . | .
CC1CCCN(C2=C(Cl)C(=O)N(c3cccc(Cl)c3)C2=O)C1 (stereo not given) | 2 | 1 | 1 | 3 | i | 0 | . | . | .
CCCCCCCCCCCCCCCC[n+]1ccc(C(N)=O)cc1 | -15 | 29* | 41* | 6 | . | 5 | 25* | 0 | -5
N#C/C(=C/c1cn(-c2ccccc2)nc1-c1cccc(OCc2ccc(F)cc2)c1)C(=O)NCCCn1ccnc1 | 0 | 37* | 22* | 2 | i | 5 | 8 | -3 | -4
CCNC(=O)C1(C)CCCN(C(=O)c2sccc2C)C1 (stereo not given) | . | 4 | . | . | i | . | . | . | .
O=S(=O)(Nc1cccc(-c2ccc(N3CCCCCC3)nn2)c1)c1cccc(F)c1 | 24 | 31* | 18* | 0 | i | 1 | 4 | 1 | 21
COc1ccc(Cl)cc1C(=O)N1CCN(Cc2ccc3c(c2)OCO3)CC1 | 6 | 1 | -2 | 1 | i | 0 | . | . | .
CCOc1ccc(N2CSC3=C(C#N)C(c4ccco4)CC(=O)N3C2)cc1 (stereo not given) | 78* | -2 | 31* | 2 | i | 4 | 13 | 13* | .
O=C(NNc1nc2ccc(Cl)cc2s1)c1cc(-c2cccs2)nc2ccccc12 | 20 | 44* | 25* | 7 | i | 2 | 30* | -4 | 48*
COc1ccc(C2NCCc3c2[nH]c2ccccc32)cc1CSc1nc2ccccc2s1 (stereo not given) | -8 | 44* | 19* | 2 | i | 4 | -11 | 2 | 11
COc1ccc(O)c(C(=O)c2cc(SCC(=O)O)c3nc4sc5c(c4c(=O)n3c2)CCCC5)c1 | 27 | 46* | 29* | 1 | i | 2 | 19* | -3 | 36
O=C(NCc1cccc(F)c1)c1cccc2c1C(=O)c1ccc(N3CCOCC3)cc1S2(=O)=O | . | 8 | . | . | i | . | . | . | .
CC(C)CN(C(=O)c1ccc(N2CCCC2=O)cc1)c1c(N)n(Cc2ccccc2)c(=O)[nH]c1=O | . | 8 | -1 | . | i | 1 | . | . | .
Cc1cc(C(=O)N2CCCC(C)(C(=O)NS(=O)(=O)C3CC3)C2)n(C(C)(C)C)n1 (stereo not given) | . | 4 | . | . | i | . | . | . | .
COc1cc(/C=N/NC(=O)COc2c(C)cc([N+](=O)[O-])cc2C)ccc1OC(=O)c1ccccc1Br | 37 | 33* | 21* | 3 | i | 2 | 17* | 0 | -3
O=C(COC(=O)COc1ccc2c(c1)CCC2)Nc1ccccc1C(F)(F)F | . | -3 | . | . | i | . | . | . | .
Cc1cccc2nnc(-c3ccccc3)n12 | . | 0 | . | . | i | . | . | . | .
SMILES | core dimer inh | NadD inh | PP1 inh | CTSL1 counter | Myeloid diff 2 | PP5 inh | PP1 confirm | PP5 counter | NadD conf
O=C(Nc1nc(-c2ccccn2)cs1)c1ccc(-c2ccccc2F)o1 | . | 40* | 20* | . | i | 3 | 30* | 12* | 18
CCCC(=O)NC(c1ccccc1Cl)c1ccc2cccnc2c1O (stereo not given) | 8 | 3 | 20* | -2 | ? | 4 | 10 | -3 | .
CC(C)C(C(=O)O)N1C(=O)/C(=C/C=C/c2ccco2)SC1=S (stereo not given) | 57* | 46* | 20* | 8 | i | 1 | 14 | -3 | .
Cc1nn(CC(=O)Nc2ccc3c(c2)nc2n3CCN(C3CCCCC3)C2)c(=O)c2ccccc12 | 18 | 32* | 20* | -1 | i | 3 | 6 | 0 | 13
O=C(CC[C@H]1O[C@@H](n2ccc(=O)[nH]c2=O)[C@H](O)[C@@H]1O)N[C@H](Cc1ccccc1)C(=O)NCc1ccc2c(c1)OCO2 | . | -9 | . | . | i | . | . | . | .
Cc1cc(C(=O)N2CCN(c3ccccc3)CC2)no1 | 2 | -1 | 27* | 4 | i | -1 | -1 | -3 | .
Cc1ccc(N2C(=O)CC3(CCCC3)CC2=O)cc1 | 0 | -2 | 0 | -4 | i | 1 | . | . | .
Cc1ccc2nc(NNC(=O)c3ccc(S(=O)(=O)N4CCc5ccccc5C4)cc3)sc2c1 | 38 | 59* | 29* | 0 | i | 1 | 25* | 2 | 56*
